Experimental data reported in ChEMBL document CHEMBL1153346, “Structure-activity study of pentamidine analogues as antiprotozoal agents” (J Med Chem, 2009).
pIC50: −log10 of the molar value. The source made the active and inactive calls. The rule behind the calls is not given here.

Legend:
[1] = Selectivity index, ratio of IC50 for rat L6 cells to IC50 for Trypanosoma brucei rhodesiense STIB900 trypomastigotes; assay type: toxicity, cell-based; conditions: read-out: Ratio IC50
Method in brief: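 Ratio of L6 IC50 to STIB900 IC50. L6 cells: 4000/well in RPMI 1640 with 10% FBS, 70 h at 37 °C. Bloodstream forms: 2000/well in supplemented MEM with 15% horse serum, 70 h at 37 °C. Both read by Alamar blue fluorescence; IC50s from sigmoidal curves, two independent runs in duplicate.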

L6 = experiment: Cytotoxicity against rat L6 cells after 70 hrs by alamar blue assay; assay type: cell-based; conditions: L6, 70 h
Method in brief: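 L6 rat myoblasts, 4000 per well, in RPMI 1640 with 2 mM L-glutamine, HEPES, NaHCO₃ and 10% FBS. Exposed to serial dilutions (DMSO ≤1%) for 70 h at 37 °C in humidified 5% CO₂. Resazurin then added for 2-3 h; fluorescence read at ex 536/em 588 nm. IC50 from sigmoidal curves; two independent runs in duplicate.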

[2] = tested on: Trypanosoma brucei rhodesiense; experiment: Antitrypanosomal activity against Trypanosoma brucei rhodesiense STIB900 trypomastigotes infected in NMRI mouse assessed as mouse survival at 5 mg/kg, ip administered from day 3 to day 6 postinfection; assay type: functional; conditions: route intraperitoneal
Method in brief: (§1)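 STIB900 acute mouse model. Dosing was intraperitoneal, daily for four days, in DMSO diluted with water to 10% final DMSO. An infected untreated control group was kept. Tail blood was checked for parasitemia to day 60, and deaths were recorded to give mean survival days. Mice surviving and aparasitemic at day 60 counted as cured.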

Plasmodium falciparum = experiment: Antiprotozoal activity after 48 hrs against chloroquine-resistant Plasmodium falciparum K1 infected erythrocytes by [3H]hypoxanthine uptake; assay type: functional, organism-based
Method in brief: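 Erythrocytic stages in infected human red cells (hematocrit 1.25%, parasitemia 0.3%) in supplemented RPMI 1640 with Albumax II. Serial dilutions incubated at 37 °C in 93% N2/4% CO2/3% O2. [3H]-hypoxanthine (0.5 µCi/well) added at 48 h, then 24 h more. Incorporation counted by scintillation. IC50 from sigmoidal curves; two independent runs in duplicate.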

[3] = Selectivity index, ratio of IC50 for rat L6 cells to IC50 for chloroquine-resistant Plasmodium falciparum K1; assay type: toxicity, cell-based; conditions: read-out: Ratio IC50
Method in brief: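 Ratio of L6 IC50 to K1 IC50. L6 cells: Alamar blue assay after 70 h, 37 °C. K1: [3H]-hypoxanthine incorporation in infected red cells over 48 + 24 h at 37 °C under low O2. IC50s from sigmoidal curves, two independent runs in duplicate.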

[4] = tested on: Trypanosoma brucei rhodesiense; experiment: Antitrypanosomal activity against Trypanosoma brucei rhodesiense STIB900 trypomastigotes infected in NMRI mouse assessed as mouse survival at 20 mg/kg, ip administered from day 3 to day 6 postinfection; assay type: functional; conditions: route intraperitoneal; method in brief: as §1
[5] = Selectivity index, ratio of IC50 for rat L6 cells to IC50 for Leishmania donovani MHOM/SD/62/1S-CL2D axenic amastigotes; assay type: toxicity, cell-based; conditions: read-out: Ratio IC50
Method in brief: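 Amastigotes: 6 × 10⁴ parasites/well with 2-fold dilutions, 72 h at 37 °C in 5% CO2. Growth read by tetrazolium CellTiter absorbance at 490 nm; IC50 from a four-parameter dose-response fit.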

[6] = tested on: Trypanosoma brucei rhodesiense; experiment: Antiprotozoal activity against Trypanosoma brucei rhodesiense STIB900 trypomastigotes after 70 hrs by alamar blue assay; assay type: functional, organism-based
Method in brief: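 Bloodstream forms, 2000 per well, in MEM with Earle's salts plus 0.2 mM 2-mercaptoethanol, 1 mM pyruvate, 0.5 mM hypoxanthine and 15% heat-inactivated horse serum. Exposed to serial dilutions (DMSO ≤1%) for 70 h at 37 °C in 5% CO₂. Resazurin then added for a further 2-6 h. IC50 from sigmoidal curves; two independent runs in duplicate.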

[7] = tested on: Trypanosoma brucei rhodesiense; experiment: Antitrypanosomal activity against Trypanosoma brucei rhodesiense STIB900 trypomastigotes infected in NMRI mouse assessed as survival and aparasitemic condition at 20 mg/kg, ip administered from day 3 to day 6 postinfection measured after 60 days postinfection; assay type: functional, organism-based; parameters: dose 20 mg/kg
Method in brief: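 STIB900 acute mouse model with 4 mice per group. Compound in DMSO diluted with water to a final 10% DMSO, given intraperitoneally once daily for four days. An infected, untreated control group was included. Tail blood checked for parasitemia until day 60. Mice alive and aparasitemic at day 60 counted as cured; deaths recorded for mean survival time.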

Leishmania donovani = experiment: Antiprotozoal activity against Leishmania donovani MHOM/SD/62/1S-CL2D axenic amastigotes after 72 hrs; assay type: functional, organism-based
Method in brief: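 L. donovani axenic amastigotes, adapted from promastigotes and grown in amastigote medium at 37 °C. 6 × 10⁴ parasites per well with 2-fold compound dilutions (DMSO ≤1%), incubated 72 h at 37 °C in humidified 5% CO₂. Growth read by tetrazolium (CellTiter) absorbance at 490 nm. IC50 from a four-parameter dose-response fit. Average of duplicate determinations.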

[8] = tested on: Trypanosoma brucei rhodesiense; experiment: Antitrypanosomal activity against Trypanosoma brucei rhodesiense STIB900 trypomastigotes infected in NMRI mouse assessed as mouse survival at 10 mg/kg, ip administered from day 3 to day 6 postinfection; assay type: functional; conditions: route intraperitoneal; method in brief: as §1

CNC(=N)c1ccc(OCCCCCOc2ccc(C(=N)NC)cc2)cc1.Cl.Cl
selectivity ratio [1]: 6330
pIC50 (L6): 3.82
Survival [2]: >41 days
pIC50 (Plasmodium falciparum): 8.40
selectivity ratio [3]: 38000
Survival [4]: >60 days
selectivity ratio [5]: 32
pIC50 [6]: 7.62
Activity [7]: Active
pIC50 (Leishmania donovani): 5.33

Cl.Cl.N=C(N)c1ccc(OCCCCCCOc2ccc(C(=N)N)cc2)cc1
selectivity ratio [1]: 292
pIC50 (L6): 4.98
Survival [2]: >44.3 days
pIC50 (Plasmodium falciparum): 7.82
selectivity ratio [3]: 700
Survival [4]: >51.8 days
selectivity ratio [5]: 5
pIC50 [6]: 7.44
pIC50 (Leishmania donovani): 5.71

Cl.Cl.N=C(N)c1ccc(OCCCOc2ccc(C3=NCCN3)cc2)cc1
Survival [8]: >26.8 days
selectivity ratio [1]: 3980
pIC50 (L6): 4.15
pIC50 (Plasmodium falciparum): 7.74
selectivity ratio [3]: 3980
selectivity ratio [5]: 24
pIC50 [6]: 7.74
pIC50 (Leishmania donovani): 5.53

CC(C)NC(=N)c1ccc(OCCCCCOc2ccc(C(=N)NC(C)C)cc2)cc1.Cl.Cl
selectivity ratio [1]: 5560
pIC50 (L6): 3.82
Survival [2]: >41.3 days
pIC50 (Plasmodium falciparum): 8.52
selectivity ratio [3]: 50000
selectivity ratio [5]: 8
pIC50 [6]: 7.57
pIC50 (Leishmania donovani): 4.75

Cl.N=C(N)c1ccc(NCCCCCNc2ccc(C(=N)N)cc2)cc1
selectivity ratio [1]: > 950
pIC50 (L6): 6.02
Survival [2]: >29.3 days
pIC50 (Plasmodium falciparum): 8.22
selectivity ratio [3]: 158
selectivity ratio [5]: 2
pIC50 [6]: > 9.00
pIC50 (Leishmania donovani): 6.30

Cl.c1cc(C2=NCCN2)ccc1OCCCCCOc1ccc(C2=NCCN2)cc1
selectivity ratio [1]: > 3360
pIC50 (L6): < 3.75
pIC50 (Plasmodium falciparum): 8.52
selectivity ratio [3]: > 59300
Survival [4]: >39 days
selectivity ratio [5]: > 64
pIC50 [6]: 7.28
Activity [7]: inactive
pIC50 (Leishmania donovani): 5.56

Cl.Cl.N=C(N)c1ccc(OCCCCOc2ccc(C(=N)N)cc2)cc1
selectivity ratio [1]: 470
pIC50 (L6): 5.33
pIC50 (Plasmodium falciparum): 7.68
selectivity ratio [3]: 224
Survival [4]: 24.8 days
pIC50 [6]: 8.00
Activity [7]: inactive

Cl.Cl.N=C(N)c1ccc(OCCCOc2ccc(C(=N)N)cc2)cc1
selectivity ratio [1]: 1260
pIC50 (L6): 5.06
pIC50 (Plasmodium falciparum): 8.22
selectivity ratio [3]: 1470
Survival [4]: 34 days
selectivity ratio [5]: 6
pIC50 [6]: 8.15
Activity [7]: inactive
pIC50 (Leishmania donovani): 5.82

Cl.Cl.N=C(N)c1cccc(OCCCCCOc2cccc(C(=N)N)c2)c1
selectivity ratio [1]: 283
pIC50 (L6): 4.74
pIC50 (Plasmodium falciparum): 7.72
selectivity ratio [3]: 968
Survival [4]: 18.5 days
selectivity ratio [5]: 6
pIC50 [6]: 7.19
Activity [7]: inactive
pIC50 (Leishmania donovani): 5.50

Cl.Cl.N=C(N)c1ccc(OCCCCCOc2ccc(C(=N)N)c(F)c2)cc1F
Survival [8]: >33 days
selectivity ratio [1]: 531
pIC50 (L6): 5.16
pIC50 (Plasmodium falciparum): 7.82
selectivity ratio [3]: 460
selectivity ratio [5]: 4
pIC50 [6]: 7.89
pIC50 (Leishmania donovani): 5.73

Cl.Cl.N=C(N)c1cccc(OCCCCCCOc2cccc(C(=N)N)c2)c1
selectivity ratio [1]: 228
pIC50 (L6): 4.77
pIC50 (Plasmodium falciparum): 7.89
selectivity ratio [3]: 1320
Survival [4]: >36 days
selectivity ratio [5]: 7
pIC50 [6]: 7.12
pIC50 (Leishmania donovani): 5.62

COc1cc(C(=N)N)ccc1OCCCOc1ccc(C(=N)N)cc1OC.Cl.Cl
selectivity ratio [1]: 4960
pIC50 (L6): 3.94
Survival [2]: >52.8 days
pIC50 (Plasmodium falciparum): 7.21
selectivity ratio [3]: 1840
Survival [4]: >60 days
selectivity ratio [5]: 17
pIC50 [6]: 7.64
Activity [7]: Active
pIC50 (Leishmania donovani): 5.16

Cl.Cl.N=C(N)c1cccc(OCCCOc2cccc(C(=N)N)c2)c1
Survival [8]: >40 days
selectivity ratio [1]: 312
pIC50 (L6): 4.79
pIC50 (Plasmodium falciparum): 7.77
selectivity ratio [3]: 953
Survival [4]: >32.8 days
selectivity ratio [5]: 3
pIC50 [6]: 7.28
pIC50 (Leishmania donovani): 5.22

Cl.Cl.N=C(Nc1ccc(OCCCCCOc2ccc(NC(=N)c3ccccc3)cc2)cc1)c1ccccc1
selectivity ratio [1]: 21
pIC50 (L6): 5.51
pIC50 (Plasmodium falciparum): 6.70
selectivity ratio [3]: 15
Survival [4]: 7 days
selectivity ratio [5]: < 1
pIC50 [6]: 6.83
Activity [7]: inactive
pIC50 (Leishmania donovani): < 4.00

COc1cc(C2=NCCN2)ccc1OCCCOc1ccc(C2=NCCN2)cc1OC.Cl.Cl
Survival [8]: >32.8 days
selectivity ratio [1]: 1170
pIC50 (L6): 3.98
pIC50 (Plasmodium falciparum): 7.26
selectivity ratio [3]: 1910
Survival [4]: >60 days
selectivity ratio [5]: 3
pIC50 [6]: 7.05
pIC50 (Leishmania donovani): 4.46

CC(C)NC(=N)c1ccc(OCCCOc2ccc(C(=N)NC(C)C)cc2)cc1.Cl.Cl
Survival [8]: >38.5 days
selectivity ratio [1]: > 2060
pIC50 (L6): < 3.72
pIC50 (Plasmodium falciparum): 7.60
selectivity ratio [3]: > 7680
selectivity ratio [5]: > 27
pIC50 [6]: 7.03
pIC50 (Leishmania donovani): 5.15

Cl.N=C(N)c1ccc(OCCCCCOc2ccc(C(=N)N)cc2)cc1 [PENTAMIDINE HYDROCHLORIDE]
Survival [8]: >43.5 days
pIC50 (Plasmodium falciparum): 7.85
Survival [4]: >44.3 days
pIC50 [6]: 8.15

Cl.Cl.N=C(N)c1ccc(OCCCCCOc2ccc(C(=N)N)cc2C(N)=O)c(C(N)=O)c1
selectivity ratio [1]: > 3730
pIC50 (L6): < 3.77
pIC50 (Plasmodium falciparum): 7.42
selectivity ratio [3]: > 4420
Survival [4]: 26.5 days
pIC50 [6]: 7.35
Activity [7]: inactive
pIC50 (Leishmania donovani): < 4.30

Cl.Cl.Cl.Cl.N=C(N)c1ccc(OCCCCCOc2ccc(C(=N)N)cc2Cl)c(Cl)c1
selectivity ratio [1]: 255
pIC50 (L6): 4.95
pIC50 (Plasmodium falciparum): 7.59
selectivity ratio [3]: 431
Survival [4]: >29.5 days
selectivity ratio [5]: 8
pIC50 [6]: 7.36
Activity [7]: inactive
pIC50 (Leishmania donovani): 5.84

CNC(=N)c1ccc(OCCCOc2ccc(C(=N)NC)cc2OC)c(OC)c1
selectivity ratio [1]: 3100
pIC50 (L6): 3.75
pIC50 (Plasmodium falciparum): 6.19
selectivity ratio [3]: 276
selectivity ratio [5]: 7
pIC50 [6]: 7.24
pIC50 (Leishmania donovani): 4.60

N=C(N)c1ccc(OCCCCCOc2ccc(N)cc2)cc1
selectivity ratio [1]: 91
pIC50 (L6): 3.92
pIC50 (Plasmodium falciparum): 5.65
selectivity ratio [3]: 54
selectivity ratio [5]: 1
pIC50 [6]: 5.88
pIC50 (Leishmania donovani): < 4.00

Cl.Cl.N=C(N)c1ccc(OCCCOc2ccc(C(=N)N)cc2N)c(N)c1
selectivity ratio [1]: 440
pIC50 (L6): 4.16
pIC50 (Plasmodium falciparum): 7.57
selectivity ratio [3]: 2540
Survival [4]: >40 days
pIC50 [6]: 6.81

Fc1cc(OCCCCCOc2ccc(C3=NCCN3)c(F)c2)ccc1C1=NCCN1
selectivity ratio [1]: 5
pIC50 (L6): 4.63
pIC50 (Plasmodium falciparum): 6.26
selectivity ratio [3]: 43
selectivity ratio [5]: 0.4
pIC50 [6]: 5.35
pIC50 (Leishmania donovani): 4.28
